Results taken from publication PMC5048114 (Iranian Journal of Basic Medical Sciences, 2016).
Values after ≈ are worked out from the molar mass of the structure shown.

Columns and labels:
[1] = system: glutamate-induced neurotoxicity; settings: concentrations ranging from 0.1 to 10 µM; cited from earlier work
[2] = DPPH free radical scavenging assay; settings: 0.3 mM DPPH, 30 min at 37 °C, absorbance 515 nm
In short: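 Test compound at four concentrations (µg/ml) in microplate wells, mixed with ethanolic DPPH. Blank is solvent alone with DPPH. Absorbance decrease is read after incubation. Run in triplicate and reported as the mean of three values.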

[3] = Ferric reducing antioxidant potential; settings: 30 min incubation at 37 °C, absorbance 593 nm
In short: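 FRAP reagent is 300 mM acetate buffer pH 3.6, 20 mM ferric chloride hexahydrate in water and 10 mM TPTZ in 40 mM HCl, combined 10:1:1 by volume (stock concentrations). Test compound at five concentrations (µg/ml) is added to the reagent in microplate wells, and absorbance is read after incubation. Run in triplicate.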

Compound	IC50 (DPPH radical scavenging activity) [2]	attenuation of glutamate-induced neurotoxicity [1]	FRAP [3]
C[C@@H]1O[C@@H](OC[C@H]2O[C@@H](OCCc3ccc(O)c(O)c3)[C@H](O)[C@@H](O[C@@H]3O[C@@H](C)[C@H](O)[C@@H](O)[C@H]3O)[C@@H]2OC(=O)/C=C/c2ccc(O)c(O)c2)[C@H](O)[C@H](O)[C@H]1O [Poliumoside, poliumoside]	0.042 µg/mL (≈ 0.0545 µM)	significantly attenuated glutamate-induced neurotoxicity	14.32 mmol/g
C[C@@H]1O[C@@H](O[C@@H]2[C@@H](O)[C@H](OCCc3ccc(O)c(O)c3)O[C@H](CO)[C@H]2OC(=O)/C=C/c2ccc(O)c(O)c2)[C@H](O)[C@H](O)[C@H]1O [Verbascoside, verbascoside]	0.53 µg/mL (≈ 0.849 µM)		7.49 mmol/g

Further lines, with some results ahead:

IC50 (DPPH radical scavenging activity) [2]	Compound	attenuation of glutamate-induced neurotoxicity [1]	FRAP [3]
0.41 µg/mL (≈ 0.952 µM)	Cc1c(C)c2c(c(C)c1O)CC[C@@](C)(CCC[C@H](C)CCC[C@H](C)CCCC(C)C)O2 [α- tocopherol, α-tocopherol, reference compound]		1.99 mmol/g
1.37 µg/mL (≈ 2.37 µM)	C[C@@H]1O[C@@H](OC[C@H]2O[C@@H](Oc3cc(O)c4c(=O)cc(-c5ccc(O)cc5)oc4c3)[C@H](O)[C@@H](O)[C@@H]2O)[C@H](O)[C@H](O)[C@H]1O [Isorhoifolin, isorhoifolin]		7.67 mmol/g
12 µg/mL (≈ 38.2 µM)	COc1cc(O)c2c(=O)c(OC)c(-c3ccc(O)cc3)oc2c1 [Jaranol, jaranol]		1.5 mmol/g
